The results in this text go back to the EternaBench riboswitch data.

The series relates to MS2 coat protein. In words: apparent Kd, MS2 coat protein; higher = weaker binding; RNA-MaP array; theophylline 2 mM where present. The gist of the method: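 Green signal was scaled to red-channel RNA signal and control-cluster median Fmax, and the apparent Kd was taken as the median of filtered per-cluster binding-curve fits. The binding series used SNAP-549-labelled MS2 coat protein from 0.7 or 1.5 nM, doubling to 3 µM, on designs transcribed by stalled E. coli RNA polymerase on Illumina sequencing-chip clusters. Each series ran without and then with constant ligand in 100 mM Tris-HCl pH 7.5, 80 mM KCl, 4 mM MgCl2, BSA, DTT, yeast tRNA and Tween-20.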

Setting [1] is: designed as: ON switch for theophylline, no ligand.
The mark [2] stands for this setting: ligand present: theophylline, designed as: ON switch for theophylline.
The mark [3] stands for this setting: designed as: OFF switch for theophylline, no ligand.
[4] abbreviates: ligand present: theophylline, designed as: OFF switch for theophylline.

As a reminder, the apparent Kd is a dissociation constant that holds for the conditions of the assay.

Consider “UGAUCCUACAGAGAUACCAGUGCCACUGAGUGACCAGACACAUGAGGAUCACCCAUGUAACACCCUUGGCAGCUCAACUAAAGGG”, for which the “apparent Kd” value under setting [1] stood at 22.2 nM and the “apparent Kd” value under setting [2] was found to be 80.3 nM.
For “AUCGCACCUGGUGAUACCAGCGUUUGCUCGCGACAUGAGGAUCACCCAUGUGGCCAGUGAUGCCCUUGGCAGCAUGGGCGGUGCA” the same measures were 282 nM and 90.2 nM.
For “UGUAUGUGAUUUGAUACCAGUUCUGCUGGUAAAACAUGAGGAUCACCCAUGUUACUUUGGGACCCUUGGCAGCAAAUCGCAUACU” the same measures were 201 nM and 13.9 nM.
Regarding “AAACAUGACAUGGAUACCAGACACAUGAGGAUCACCCAUGUUGAGGAUCACCCAUGUCCCGUCCCUUGGCAGCCAGCAUGAGGAU”, the “apparent Kd” value is, setting by setting: under setting [3], 9.49 nM; under setting [4], 10.2 nM.
On to “UGUAUGUGAUCUGAUACCAGUCCAACUGGUAAAACAUGAGGAUCACCCAUGUAAAAUUGGGACCCUUGGCAGCAGAUCGCAUACU”, for which the “apparent Kd” value was 534 nM under setting [1] and 28.4 nM under setting [2].
For “ACAUGAGGAUCACCCAUGUGAAGGCACGAUACCAGCUGAUCCCGUGGCCCUUGGCAGCGUCCGGUUUGGUCCGGCGGAUGAGACG” the same measures were 24.1 nM and 24.9 nM.
For “GCUGUAAGUGCAGAUACCAGCAGGUGAUAUUUCUAAUGACAUGAGGAUCACCCAUGUAACUGCCCUUGGCAGCUGCACUUACAGC” the same measures were 57.6 nM and 12.9 nM.
For the sequence “UAUAUAUAUAUUGAUACCAGCAGAGAAAACGUUUAUCCUAACAUGAGGAUCACCCAUGUAUGCCCUUGGCAGCGAUAUAUAUAUA”, the “apparent Kd” value is 24.5 nM under setting [3] and 32.5 nM under setting [4].
For “UUAUUUAUAAAUGAUACCAGCCGAUUGGCCGCAAAUCCUAACAUGAGGAUCACCCAUGUCGGCCCUUGGCAGCAUUUAUGGGUUU” the same measures were 76.7 nM and 722 nM.
In the case of “GUCAGUUCUCAUGAUACCAGACCUGCCUCGGACAUGAGGAUCACCCAUGUACCCAAGCGAGUCCCUUGGCAGCAUGUGGCUUAAA”, the “apparent Kd” value by setting is: under setting [1], 19.2 nM; under setting [2], 10.8 nM.
Consider “ACAUGAGGAUCACCCAUGUGCCGUCUUGAUACCAGACCCGAAGUAGUCCCUUGGCAGCAACUACGUGACGGUCGCCCAUGUGUAG”, for which the “apparent Kd” value under setting [3] came out at 14.2 nM and the “apparent Kd” value under setting [4] amounted to 24 nM.
On the same counts, the results for “AUUCCAUAGGUGCAGUUGUUAAAUGGCGAUACCAGCGUGGAAACACGCCCUUGGCAGCGCCAAAACAUGAGGAUCACCCAUGUUA” are 95.8 nM and 186 nM.
For “AGACAUGAGGAUCACCCAUGUAGUACGGAUACCAGAUCCAGAUGCGUCCCUUGGCAGCUGUAGUACAGCGUUACGUCGCUCAUAG” the same measures were 25.2 nM and 61 nM.
On the same counts, the results for “UGGUCACUAGGAGAUACCAGCCGACAUGAGGAUCACCCAUGUAACCGGCGUCCUCCCUUAGGCCCUUGGCAGCUCGUAGUUGCUC” are 12.2 nM and 156 nM.
As for “AAAACACAUGAGGAUCACCCAUGUCGUGAUACCAGUCAACAUGAGGACCCUUGGCAGCAUAAAAUGGGUAACAUGAGGAUCACCC”, the “apparent Kd” value is 85.1 nM under setting [3] and 133 nM under setting [4].
For “AGACAUGAGGAUCACCCAUGUAGUACGGAUACCAGAUCCAGAUGCAUCCCUUGGCAGCUGUGGUACAGCGUUACAUCGCUCGUAG” the same measures were 20 nM and 20.6 nM.
Take “GCACGACAUGAGGAUCACCCAUGUGCAGAUACCAGUAAUGUAUGUUACCCUUGGCAGCUGAGUAGGUCUGGAGGGCUAUAGGUAA”: the “apparent Kd” value was determined as 13.3 nM under setting [1] and 17.1 nM under setting [2].
Take “UGAUCCUACAGAGAUACCAGUGCCGCUAGAUAACUAUGCACAUGAGGAUCACCCAUGUAACACCCUUGGCAGCUCAACUAAAGGG”: the “apparent Kd” value is, setting by setting: under setting [1], 92.2 nM; under setting [2], 115 nM.
On the same counts, the results for “AUUAAUAGUUGUGAUACCAGACGAACAUGAGGAUCACCCAUGUAACUUUUAGGUGUUGUAGUCCCUUGGCAGCACUAUGUAGUUA” are 40 nM and 33.7 nM.
On the same counts, the results for “UGUAUGUGAUGUGAUACCAGUCCAAUACUGGUAACAUGAGGAUCACCCAUGUAAUGAUGGGACCCUUGGCAGCACAUCGCAUACU” are 212 nM and 111 nM.
Regarding “AAACAUUGCUGCGAUACCAGACAUGAGGAUCACCCAUGUACCAAGAAAACGUACAUAAAUGUCCCUUGGCAGCGCAGCAAUGAAA”, the “apparent Kd” value is 498 nM under setting [3] and 1290 nM under setting [4].
In the case of “AACAUGAGGAUCACCCAUGUAAAAUGGGAUACCAGAGACGAAAGUCUCCCUUGGCAGCCCACUGCCUCCUUUACGAAAGUAGAGG”, the “apparent Kd” value under setting [1] was found to be 31.6 nM and the “apparent Kd” value under setting [2] was found to be 18.2 nM.
“GGUCUCUGGAGCGAUACCAGCUUGAGUGUACUGGCCAGGUACAUGAGGAUCACCCAUGUAAGCCCUUGGCAGCGCUGCAGAGACC”: the “apparent Kd” value worked out at 10.1 nM under setting [3] and 29.1 nM under setting [4].
